# Data as given in ChEMBL document CHEMBL4177770, “Discovery of MK-6169, a Potent Pan-Genotype Hepatitis C Virus NS5A Inhibitor with Optimized Activity against Common Resistance-Associated Substitutions” (J Med Chem, 2018).
# Positions count from the first letter of the chain named.
# Assays:
# [1] = molecular target: Genome polyprotein (Hepatitis C virus genotype 1b (isolate Con1) (HCV)) (UniProt Q9WMX2); test: Inhibition of NS5A in HCV genotype 1b Con1 infected in HB1 replicon cells assessed as decrease in viral replication by TaqMan-based assay; format: cell-based
# [2] = molecular target: Genome polyprotein (Hepatitis C virus genotype 3a (isolate NZL1) (HCV)) (UniProt Q81258); test: Inhibition of NS5A in HCV genotype 3a NZL1 infected in HB1 replicon cells assessed as decrease in viral replication by TaqMan-based assay; format: cell-based
# [3] = molecular target: T1, Nonstructural protein 5A (Hepatitis C virus) (UniProt Q5L478); test: Inhibition of NS5A in HCV genotype 1a infected in HuH7 replicon cells assessed as decrease in viral replication after 3 days by RT-PCR method; format: cell-based; details: Hepatitis C virus subtype 1a
# T1 sequence (whole entry): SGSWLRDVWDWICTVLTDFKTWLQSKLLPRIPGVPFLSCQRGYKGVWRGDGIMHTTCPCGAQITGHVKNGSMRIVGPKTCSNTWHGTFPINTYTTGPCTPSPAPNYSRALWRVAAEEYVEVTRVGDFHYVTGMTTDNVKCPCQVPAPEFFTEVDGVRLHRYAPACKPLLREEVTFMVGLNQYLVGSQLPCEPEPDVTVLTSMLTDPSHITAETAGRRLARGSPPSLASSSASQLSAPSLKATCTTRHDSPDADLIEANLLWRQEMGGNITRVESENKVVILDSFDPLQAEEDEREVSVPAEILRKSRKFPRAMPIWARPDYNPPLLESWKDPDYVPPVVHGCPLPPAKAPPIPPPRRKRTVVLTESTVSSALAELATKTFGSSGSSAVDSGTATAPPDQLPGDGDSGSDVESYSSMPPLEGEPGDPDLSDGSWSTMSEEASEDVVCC
# [4] = molecular target: T1, Nonstructural protein 5A (Hepatitis C virus); test: Inhibition of NS5A in HCV genotype 1b infected in HuH7 replicon cells assessed as decrease in viral replication after 3 days by RT-PCR method; format: cell-based; details: Hepatitis C virus subtype 1b
# [5] = molecular target: T1, Nonstructural protein 5A (Hepatitis C virus); test: Inhibition of NS5A L31M mutant in HCV genotype 2b infected in HuH7 replicon cells assessed as decrease in viral replication after 3 days by RT-PCR method; format: cell-based; details: Hepatitis C virus subtype 2b
# [6] = molecular target: T1, Nonstructural protein 5A (Hepatitis C virus); test: Inhibition of NS5A in HCV genotype 3a infected in HuH7 replicon cells assessed as decrease in viral replication after 3 days by RT-PCR method; format: cell-based; details: Hepatitis C virus subtype 3a
# [7] = molecular target: T1, Nonstructural protein 5A (Hepatitis C virus); test: Inhibition of NS5A in HCV genotype 4a infected in HuH7 replicon cells assessed as decrease in viral replication after 3 days by RT-PCR method; format: cell-based; details: Hepatitis C virus subtype 4a
# [8] = tested on: T2, Nonstructural protein 5A (Hepatitis C virus), Q5L478 [Y93H]; test: Inhibition of NS5A Y93H mutant in HCV genotype 1a infected in HuH7 replicon cells assessed as decrease in viral replication after 3 days by RT-PCR method; format: cell-based; details: Hepatitis C virus subtype 1a
# T2 sequence (whole entry): T1 sequence (whole entry) with Y93H
# [9] = molecular target: T1, Nonstructural protein 5A (Hepatitis C virus); test: Inhibition of NS5A L31V mutant in HCV genotype 1a infected in HuH7 replicon cells assessed as decrease in viral replication after 3 days by RT-PCR method; format: cell-based; details: Hepatitis C virus subtype 1a
# [10] = Half life in Wistar Han rat at 2 mg/kg, iv by LC/MS method; format: ADME, organism-based; details: in vivo
# How it was run: (§1)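 Male Wistar Han rats, two per group, dosed IV at 2 mg/kg in 60% PEG200. Plasma was obtained by centrifuging the blood, and compound concentrations were measured by LC/MS.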
# [11] = Half life in Beagle dog at 1 mg/kg, iv by LC/MS method; format: ADME, organism-based, Canis lupus familiaris; details: in vivo
# How it was run: (§2)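 Beagle dogs, two animals per group, dosed IV at 1 mg/kg in 60% PEG200. Plasma was prepared from collected blood by centrifugation, and compound was quantified by LC/MS.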
# [12] = Clearance in Wistar Han rat at 2 mg/kg, iv by LC/MS method; format: ADME, organism-based; details: in vivo; how it was run: as §1
# [13] = Clearance in Beagle dog at 1 mg/kg, iv by LC/MS method; format: ADME, organism-based, Canis lupus familiaris; details: in vivo; how it was run: as §2
# [14] = AUC in Wistar Han rat at 10 mg/kg, po by LC/MS method; format: ADME, organism-based; details: in vivo
# How it was run: (§3)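 Male Wistar Han rats, two per dosing group, dosed orally at 10 mg/kg in 10% TWEEN. Plasma was separated from collected blood by centrifugation and analysed by LC/MS.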
# [15] = AUC in Beagle dog at 5 mg/kg, po by LC/MS method; format: ADME, organism-based, Canis lupus familiaris; details: in vivo
# How it was run: (§4)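 Beagle dogs, two animals per dosing group. Oral dose was given in 10% TWEEN. Blood was collected and spun to plasma, and plasma compound levels were measured by LC/MS.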
# [16] = Cmax in Wistar Han rat at 10 mg/kg, po by LC/MS method; format: ADME, organism-based; set-up: dose 10 mg/kg, route oral; details: in vivo; how it was run: as §3
# [17] = Cmax in Beagle dog at 5 mg/kg, po by LC/MS method; format: ADME, organism-based, Canis lupus familiaris; set-up: dose 5 mg/kg, route oral; details: in vivo; how it was run: as §4
# [18] = Drug level in Wistar Han rat at 10 mg/kg, po measured at 24 hrs by LC/MS method; format: ADME, organism-based; details: in vivo, read-out: Drug uptake; how it was run: as §3
# [19] = Drug level in Beagle dog at 5 mg/kg, po measured at 24 hrs by LC/MS method; format: ADME, organism-based, Canis lupus familiaris; details: in vivo, read-out: Drug uptake; how it was run: as §4
# [20] = Oral bioavailability in Wistar Han rat at 10 mg/kg by LC/MS method; format: ADME, organism-based; details: in vivo; how it was run: as §3
# [21] = Oral bioavailability in Beagle dog at 5 mg/kg by LC/MS method; format: ADME, organism-based, Canis lupus familiaris; details: in vivo; how it was run: as §4
# [22] = Tmax in Wistar Han rat at 10 mg/kg, po by LC/MS method; format: ADME, organism-based; details: in vivo; how it was run: as §3
# [23] = MRT in Wistar Han rat at 10 mg/kg, po by LC/MS method; format: ADME, organism-based; details: in vivo; how it was run: as §3
# [24] = AUC in Wistar Han rat at 100 mg/kg, po by LC/MS method; format: ADME, organism-based; details: in vivo
# How it was run: (§5)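 Single rising oral dose study in fed male Wistar Han rats, dosed PO in 10% TWEEN at the indicated doses. Plasma was obtained by centrifuging the blood, and compound levels were determined by LC/MS.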
# [25] = Cmax in Wistar Han rat at 100 mg/kg, po by LC/MS method; format: ADME, organism-based; set-up: dose 100 mg/kg, route oral; details: in vivo; how it was run: as §5
# [26] = Drug level in Wistar Han rat at 100 mg/kg, po measured at 24 hrs by LC/MS method; format: ADME, organism-based; details: in vivo, read-out: Drug uptake; how it was run: as §5
# [27] = Tmax in Wistar Han rat at 100 mg/kg, po by LC/MS method; format: ADME, organism-based; details: in vivo; how it was run: as §5
# [28] = MRT in Wistar Han rat at 100 mg/kg, po by LC/MS method; format: ADME, organism-based; details: in vivo; how it was run: as §5
# [29] = AUC in Wistar Han rat at 300 mg/kg, po by LC/MS method; format: ADME, organism-based; details: in vivo; how it was run: as §5
# [30] = Cmax in Wistar Han rat at 300 mg/kg, po by LC/MS method; format: ADME, organism-based; set-up: dose 300 mg/kg, route oral; details: in vivo; how it was run: as §5
# [31] = Drug level in Wistar Han rat at 300 mg/kg, po measured at 24 hrs by LC/MS method; format: ADME, organism-based; details: in vivo, read-out: Drug uptake; how it was run: as §5
# [32] = Tmax in Wistar Han rat at 300 mg/kg, po by LC/MS method; format: ADME, organism-based; details: in vivo; how it was run: as §5
# [33] = MRT in Wistar Han rat at 300 mg/kg, po by LC/MS method; format: ADME, organism-based; details: in vivo; how it was run: as §5
# [34] = tested on: Hepatitis C virus subtype 1a; test: Resistance ratio of EC90 for NS5A L31V mutant in HCV genotype 1a infected in HuH7 replicon cells to EC90 for NS5A in HCV genotype 1a infected in HuH7 replicon cells; format: cell-based
# [35] = tested on: Hepatitis C virus subtype 1a; test: Resistance ratio of EC90 for NS5A Y93H mutant in HCV genotype 1a infected in HuH7 replicon cells to EC90 for NS5A in HCV genotype 1a infected in HuH7 replicon cells; format: cell-based
# [36] = Resistance ratio of EC90 for NS5A in HCV genotype 1b infected in HuH7 replicon cells to EC90 for NS5A in HCV genotype 1a infected in HuH7 replicon cells; format: cell-based
# [37] = Resistance ratio of EC90 for NS5A L31M mutant in HCV genotype 2b infected in HuH7 replicon cells to EC90 for NS5A in HCV genotype 1a infected in HuH7 replicon cells; format: cell-based
# [38] = Resistance ratio of EC90 for NS5A in HCV genotype 3a infected in HuH7 replicon cells to EC90 for NS5A in HCV genotype 1a infected in HuH7 replicon cells; format: cell-based
# [39] = Resistance ratio of EC90 for NS5A in HCV genotype 4a infected in HuH7 replicon cells to EC90 for NS5A in HCV genotype 1a infected in HuH7 replicon cells; format: cell-based
# Sequence of Genome polyprotein (Hepatitis C virus genotype 3a (isolate NZL1) (HCV)) (Q81258 whole entry): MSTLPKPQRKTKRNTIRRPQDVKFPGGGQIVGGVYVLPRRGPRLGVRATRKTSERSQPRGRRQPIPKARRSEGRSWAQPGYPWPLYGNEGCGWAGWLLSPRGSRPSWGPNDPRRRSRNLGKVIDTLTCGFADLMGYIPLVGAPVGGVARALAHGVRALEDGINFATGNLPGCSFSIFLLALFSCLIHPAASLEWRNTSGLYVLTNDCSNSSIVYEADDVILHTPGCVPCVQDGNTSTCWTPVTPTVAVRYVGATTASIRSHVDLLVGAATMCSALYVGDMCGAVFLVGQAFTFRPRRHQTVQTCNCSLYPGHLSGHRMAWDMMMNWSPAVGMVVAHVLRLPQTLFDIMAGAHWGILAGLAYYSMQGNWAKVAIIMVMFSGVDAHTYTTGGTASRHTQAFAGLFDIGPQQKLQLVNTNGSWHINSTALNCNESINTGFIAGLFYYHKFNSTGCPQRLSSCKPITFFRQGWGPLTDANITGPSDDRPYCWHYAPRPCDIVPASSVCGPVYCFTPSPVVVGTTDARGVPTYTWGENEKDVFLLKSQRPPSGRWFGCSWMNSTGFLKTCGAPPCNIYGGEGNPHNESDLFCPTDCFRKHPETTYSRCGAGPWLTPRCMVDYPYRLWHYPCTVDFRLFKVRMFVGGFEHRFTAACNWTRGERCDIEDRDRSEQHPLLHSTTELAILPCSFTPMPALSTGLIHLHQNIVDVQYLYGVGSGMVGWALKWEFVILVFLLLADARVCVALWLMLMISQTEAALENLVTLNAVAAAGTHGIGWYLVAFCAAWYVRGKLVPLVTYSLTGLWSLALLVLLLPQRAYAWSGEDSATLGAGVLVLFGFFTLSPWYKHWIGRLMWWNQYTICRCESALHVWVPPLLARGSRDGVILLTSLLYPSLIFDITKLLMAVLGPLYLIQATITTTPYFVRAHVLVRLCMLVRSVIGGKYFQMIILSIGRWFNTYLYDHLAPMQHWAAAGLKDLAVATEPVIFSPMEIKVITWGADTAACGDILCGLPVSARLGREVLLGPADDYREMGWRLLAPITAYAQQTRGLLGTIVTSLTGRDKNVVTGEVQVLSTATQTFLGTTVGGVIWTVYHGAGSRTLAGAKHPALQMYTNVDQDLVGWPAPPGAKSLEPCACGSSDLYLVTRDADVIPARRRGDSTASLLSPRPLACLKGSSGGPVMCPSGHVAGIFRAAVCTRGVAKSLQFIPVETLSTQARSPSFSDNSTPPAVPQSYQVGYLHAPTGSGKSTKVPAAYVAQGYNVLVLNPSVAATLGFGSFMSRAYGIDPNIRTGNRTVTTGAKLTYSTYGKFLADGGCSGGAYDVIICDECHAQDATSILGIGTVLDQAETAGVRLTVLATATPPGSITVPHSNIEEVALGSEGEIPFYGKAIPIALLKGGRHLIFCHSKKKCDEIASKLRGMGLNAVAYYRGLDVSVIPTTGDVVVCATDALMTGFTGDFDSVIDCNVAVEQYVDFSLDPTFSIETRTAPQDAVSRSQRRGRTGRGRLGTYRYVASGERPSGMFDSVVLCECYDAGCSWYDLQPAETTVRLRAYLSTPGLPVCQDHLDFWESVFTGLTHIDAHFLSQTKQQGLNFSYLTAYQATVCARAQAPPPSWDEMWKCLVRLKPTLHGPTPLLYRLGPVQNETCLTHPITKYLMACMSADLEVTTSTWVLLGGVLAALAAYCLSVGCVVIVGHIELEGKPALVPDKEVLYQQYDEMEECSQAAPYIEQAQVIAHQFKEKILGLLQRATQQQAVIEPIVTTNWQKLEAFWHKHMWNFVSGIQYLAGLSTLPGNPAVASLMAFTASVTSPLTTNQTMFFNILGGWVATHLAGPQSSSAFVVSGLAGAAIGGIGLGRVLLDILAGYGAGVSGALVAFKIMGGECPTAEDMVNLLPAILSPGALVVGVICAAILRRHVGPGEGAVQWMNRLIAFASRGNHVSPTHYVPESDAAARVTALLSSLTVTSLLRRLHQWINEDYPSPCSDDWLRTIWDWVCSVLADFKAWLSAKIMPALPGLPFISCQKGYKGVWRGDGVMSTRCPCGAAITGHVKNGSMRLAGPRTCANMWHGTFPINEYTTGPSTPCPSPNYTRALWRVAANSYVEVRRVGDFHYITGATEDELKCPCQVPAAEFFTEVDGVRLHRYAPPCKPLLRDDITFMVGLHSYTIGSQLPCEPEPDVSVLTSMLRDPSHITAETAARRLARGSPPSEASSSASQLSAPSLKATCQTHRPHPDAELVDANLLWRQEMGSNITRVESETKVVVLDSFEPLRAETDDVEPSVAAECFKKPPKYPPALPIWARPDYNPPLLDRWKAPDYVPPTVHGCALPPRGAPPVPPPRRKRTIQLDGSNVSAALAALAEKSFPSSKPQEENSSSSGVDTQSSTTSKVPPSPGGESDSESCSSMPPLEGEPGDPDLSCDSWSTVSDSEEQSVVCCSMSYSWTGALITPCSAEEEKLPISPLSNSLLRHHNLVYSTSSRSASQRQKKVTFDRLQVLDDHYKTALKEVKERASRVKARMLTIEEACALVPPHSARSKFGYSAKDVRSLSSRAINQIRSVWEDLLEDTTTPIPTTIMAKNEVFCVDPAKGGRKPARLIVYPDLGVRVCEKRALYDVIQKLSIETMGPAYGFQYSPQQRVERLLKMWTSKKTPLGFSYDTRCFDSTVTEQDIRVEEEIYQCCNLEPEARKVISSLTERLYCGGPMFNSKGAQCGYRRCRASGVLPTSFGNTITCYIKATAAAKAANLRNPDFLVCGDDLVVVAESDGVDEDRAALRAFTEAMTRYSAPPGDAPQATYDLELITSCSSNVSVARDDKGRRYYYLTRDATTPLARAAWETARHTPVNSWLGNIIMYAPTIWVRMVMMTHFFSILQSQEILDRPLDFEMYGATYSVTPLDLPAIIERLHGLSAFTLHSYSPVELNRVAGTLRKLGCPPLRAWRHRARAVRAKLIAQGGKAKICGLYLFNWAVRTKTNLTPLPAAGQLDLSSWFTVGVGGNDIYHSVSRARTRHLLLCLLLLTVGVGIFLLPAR
compound,measurement,setting,value
COC(=O)N[C@H](C(=O)N1CCC[C@H]1c1nc(-c2ccc3c(c2)O[C@@H](c2ccccc2)n2c-3cc3cc(-c4c[nH]c([C@@H]5CCCN5C(=O)[C@@H](NC(=O)OC)C(C)C)n4)ccc32)c[nH]1)C(C)C,EC90,[1],6 pM
same,EC90,[2],120 pM
COC(=O)N[C@H](C(=O)N1CCC[C@H]1c1ncc(-c2cc(F)c3c(c2)O[C@@H](c2ccc(C4CC4)s2)n2c-3cc3cc(-c4cnc([C@@H]5CCCN5C(=O)[C@@H](NC(=O)OC)C5CCOCC5)[nH]4)ccc32)[nH]1)C(C)C,EC90,[3],4 pM
same,EC90,[4],5 pM
same,EC90,[5],14 pM
same,EC90,[6],8 pM
same,EC90,[7],5 pM
same,EC90,[8],18 pM
same,EC90,[9],6 pM
same,half-life,[10],4 h
same,half-life,[11],4.2 h
same,clearance,[12],1.08 L/h/kg
same,clearance,[13],0.24 L/h/kg
same,AUC,[14],140 to 290 nM·h
same,AUC,[15],2610 nM·h
same,Cmax,[16],0.034 to 20 µM
same,Cmax,[17],0.46 µM
same,concentration at 24 h,[18],0.002 to 1 µM
same,concentration at 24 h,[19],0.022 µM
same,bioavailability,[20],3.1%
same,bioavailability,[21],11%
same,Tmax,[22],3 h
same,MRT,[23],7.9 h
same,AUC,[24],1640 nM·h
same,Cmax,[25],0.2 µM
same,concentration at 24 h,[26],0.011 µM
same,Tmax,[27],4 h
same,MRT,[28],8.3 h
same,AUC,[29],3990 nM·h
same,Cmax,[30],0.36 µM
same,concentration at 24 h,[31],0.032 µM
same,Tmax,[32],4 h
same,MRT,[33],9.9 h
same,Ratio,[34],< 10
same,Ratio,[35],< 10
same,Ratio,[36],< 10
same,Ratio,[37],< 10
same,Ratio,[38],< 10
same,Ratio,[39],< 10
